Assay results collected from several papers.
Target: Serine/threonine-protein kinase 17A (STK17A, Homo sapiens, UniProt Q9UEE5)
Sequence (Q9UEE5 1-414, as in one of the studies): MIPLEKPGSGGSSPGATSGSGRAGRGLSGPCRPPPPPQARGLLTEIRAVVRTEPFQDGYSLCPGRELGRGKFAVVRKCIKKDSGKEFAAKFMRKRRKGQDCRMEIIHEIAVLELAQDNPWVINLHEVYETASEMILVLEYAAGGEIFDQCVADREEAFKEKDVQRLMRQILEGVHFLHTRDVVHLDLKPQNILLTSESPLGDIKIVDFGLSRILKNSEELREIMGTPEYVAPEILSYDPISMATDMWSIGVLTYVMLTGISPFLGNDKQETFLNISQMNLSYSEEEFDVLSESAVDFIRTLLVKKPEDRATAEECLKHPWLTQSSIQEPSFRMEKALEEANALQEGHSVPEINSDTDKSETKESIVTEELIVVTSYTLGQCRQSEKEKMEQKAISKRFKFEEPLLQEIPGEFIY

| SMILES | test | setting | endpoint | result |
| --- | --- | --- | --- | --- |
| Cc1cc(O)c(-c2ccc([C@@H](C)CN(C)C)cc2)c2c1[nH]c(=O)c1sccc12 | cell-free assay, inhibitor | 0.1 µM | inhibition | 3.3% |
| COc1ccc2oc(-c3ccc4nc(N)oc4c3)c/c(=N\c3ccccc3NC(=O)CCN)c2c1 | binding | 1 µM | remaining binding | 89% |
| CCCCC(=O)Nc1ccc(-c2ccc3ncn(CCC)c(=O)c3c2)cn1 | binding, competition with immobilised ligand | 0.5 µM | remaining binding | 100% |
| Cc1ccc(NC(=O)c2ccnc(C(F)(F)F)c2)cc1-c1cc(OCCO)nc(N2CCOCC2)c1 | binding | 1 µM | remaining binding | 91% |
| CC#CC(=O)N1CCC[C@H]1c1nc(-c2ccc(C(=O)Nc3ccccn3)cc2)c2c(N)nccn12 | enzyme activity, inhibitor | 1 µM | inhibition | 0% |
| CC(C)S(=O)(=O)c1ccc2nccc(Nc3ccc4sc(C5CCCC5)nc4c3)c2c1 | enzyme activity, inhibitor | 1 µM | activity vs control | 108% |
| C=CC(=O)N1CCC[C@@H](n2nc(-c3ccc(Oc4ccccc4)cc3)c3c(N)ncnc32)C1 | enzyme activity, inhibitor | 1 µM | inhibition | 8% |
| COc1ccc2[nH]c3c4[nH]c5ccc(OC)cc5c4c4c(c3c2c1)C(=O)NC4=O | binding | 1 µM | remaining binding | 0.4% |
